From PubChem BioAssay AID488858 (Broad Institute, 2010) come the findings set out here.

Inconclusive results are not listed. Activity calls are given as the source filed them.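 How the source made its calls: active means compounds raising caspase signal whose fitted AC50 is at most tenfold their top valid tested dose; inconclusive means flat fit at 30 to 70% activation, or poor fit; inactive means the rest.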

System in one experiment: not listed separately
As to the kind of experiment: caspase induction in A1-dependent fibroblasts – cell-based, MEF A1-2A-BIM, luminescence, dry powder, set 3, A1 (BCL2A1) inhibitor project, dose response (AID 488858). Particulars: MEF A1-2A-BIM cells, caspase-3/7 luminescence; at 150 µM (top of the series). An outline of the steps: (§1)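 Material: A1-dependent A1-2A-BIM mouse embryonic fibroblasts; Quantity: 2500 cells per well; Buffer or medium: RPMI medium with 10% FBS; Dosing: pinned compound dose series; Times: 3 h compound at 37 °C, 1 h reagent at RT; Signal: caspase-3/7 DEVD luminescence.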
Consider `CC(=O)OC(C)(C)/C=C/C(=O)[C@](C)(O)C1[C@H](O)C[C@@]2(C)C3CC=C4C(C[C@H](O)C(=O)C4(C)C)[C@]3(C)C(=O)C[C@]12C` (some centres undefined), for which the caspase activation is 1.66% (inactive).
Turning to `COc1cc(/C=C(/C#N)c2nc3ccccc3[nH]2)ccc1OCC(=O)Nc1ccccc1C(C)C`, the caspase activation was 0.201% (inactive).

For another experiment, the system named is MEF A1-2A-BIM cells, caspase-3/7 luminescence. The description is as above.
Settings: not given
An outline of the steps: as §1
As for `C=C1[C@@H](C)[C@H]2[C@H](Cc3ccccc3)NC(=O)[C@]23OC(=O)/C=C\[C@H](O)CCC[C@@H](C)C/C=C/[C@H]3[C@@H]1O`, the AC50 was 2.72 µM.
As to `Nc1nc(F)nc2c1ncn2[C@@H]1O[C@H](CO)[C@@H](O)[C@H]1O`, the AC50 was 2.87 µM.
Consider `Cc1ccc(Sc2c([N+](=O)[O-])c(=O)n(C)c3ccccc23)cc1`, for which the AC50 is 21 µM.
As to `Cc1ccc(CS(=O)(=O)c2ncc(Cl)c(C(=O)Nc3nnc(C(C)C)s3)n2)cc1`, the AC50 is 12.3 µM.
As to `Cc1c(CCOC(=O)c2ccc(N3CCOCC3)c([N+](=O)[O-])c2)sc[n+]1CC#N`, the AC50 was 10.7 µM.
`C=C1[C@@H](C)[C@H]2[C@H](Cc3ccccc3)NC(=O)[C@]23[C@H](OC(C)=O)/C=C/[C@](C)(O)C(=O)[C@@H](C)C/C=C/[C@H]3[C@@H]1O`: the AC50 is 1.2 µM.
Turning to `Cc1c(C=O)c(C=O)c(C)n1Cc1ccccc1`, the AC50 is 6.27 µM.
`COc1cc(CN2CCN(c3cc(C)ccc3C)CC2)ccc1O`: the AC50 is 10.6 µM.
For `CCc1cc2c(=O)c(-c3cnn(-c4ccccc4)c3)c(C)oc2cc1OCC(=O)Nc1cccc(C)c1`, the AC50 was 5.41 µM.
On to `O=C(CCl)N=c1sccn1Cc1ccccc1Cl`, for which the AC50 is 1.06 µM.
`CCc1nnc(NC(=O)c2nc(S(=O)(=O)Cc3ccccc3)ncc2Cl)s1`: the AC50 was 15.6 µM.
Turning to `CC(C)(C)n1nc(-c2ccc(Cl)cc2)c2c(N)ncnc21`, the AC50 is 6.5 µM.
Regarding `CCSc1nnc(NC(=O)c2nc(S(=O)(=O)Cc3ccc(F)cc3)ncc2Cl)s1`, the AC50 is 14.4 µM.
On the same count and under the same terms, under `C/C1=C/C(=O)O[C@@H]2C[C@@H](CC[C@H](C)/C=C\CC1)O[C@@](O)(C1CSC(=O)N1)C2` (some centres undefined) stands 0.37 µM; under `Cn1c(=NC(=O)CCl)sc2ccccc21`, 4 µM; under `O=C(Oc1cccc(/C=N/Nc2nc(Nc3ccccc3)nc(N3CCOCC3)n2)c1)c1ccco1`, 4.23 µM.
Regarding `COc1ccc(N(C(=O)CCl)C(C(=O)NCCc2ccccc2)c2cccs2)cc1Cl` (centres undefined), the AC50 is 0.236 µM.
On to `CCOC(=O)CSC1=N/C(=C/c2ccc(-n3cncn3)cc2)C(=O)N1C(C)=O`, for which the AC50 was 9.77 µM.
Same read-out and setting: the value for `Cc1cccc(CS(=O)(=O)c2ncc(Cl)c(C(=O)Nc3nnc(C(C)C)s3)n2)c1` was 12.6 µM; that for `CC(=O)N[C@H]1[C@H](O[C@H]2CC[C@@]3(C)C(CC[C@]4(C)C3CC=C3[C@@H]5CC(C)(C)CC[C@]5(C(=O)OC5OCC(O)C(O)C5O)C(O)C[C@]34C)C2(C)C)O[C@H](COC2OCC(O)C(OC3OCC(O)C(O)C3O)C2O)[C@@H](O[C@@H]2O[C@@H](C)[C@H](O)[C@@H](O)[C@H]2O[C@@H]2O[C@@H](C)[C@H](O)[C@@H](O)[C@H]2O)[C@@H]1O` (some centres undefined) was 9.71 µM; that for `Cc1cccc(NC(=O)/C(C#N)=C/c2cn(CC(=O)NCc3ccco3)c3ccccc23)c1` was 5.6 µM.
The same measure, in the same setting: the value for `Cc1cc(C(=O)CCl)c(C)n1CCc1ccc(Cl)cc1` was 6.06 µM.
